Inconclusive results are not listed. Calls of active or inactive are those of the source.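 How the source made its calls, unless noted: active means inhibition over a set limit, the all-compound mean plus 3 SD, in both replicate runs; inconclusive means over that limit in just one replicate run; inactive means at or under that limit in both runs.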
What was measured:
[1] = OD615 S. cerevisiae growth inhibition, permissive medium, pilot counter-assay, permissive growth control for S. cerevisiae lifespan shortening project (AID 705;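 active means growth inhibition above 25% in both replicates, a cutoff set 3 SD above the mean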); details: OD615, 24 h, at 10 µM, active compounds read high
In short: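 System: Engineered DeaD yeast | Buffer or medium: SC raffinose/galactose permissive medium | Incubation: Cells pre-grown 4 h, then 24 h compound exposure, 30 °C humidified | Measured by: Absorbance (optical density) at 615 nm | Read-out: Reduction in yeast growth (OD615)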

[2] = Restrictive medium S. cerevisiae growth inhibition, OD615, pilot screen of yeast lifespan reduction project, restrictive growth control (AID 706;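 active means growth inhibition above a set limit, 3 SD over mean compound inhibition, in both replicates, cut at about 43% in these data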;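 further: modified DeaD lifespan yeast strain shifted to restrictive glucose medium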); details: OD615, 48 h, at 10 µM, active compounds read high
In short: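 Material: modified S. cerevisiae; Medium: glucose-based CSMM-D restrictive medium; Compound dosing: one concentration, 10 µM final, 0.25% DMSO; Incubation: 48 h compound exposure at 30 °C; Measured by: OD615.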

[3] = viability gain of MRP-1-high H69AR cells under doxorubicin, pilot screen, MRP-1 activator project, CellTiter-Glo, duplicate (AID 807;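 active means viability increase at or above a cutoff of the median across tested compounds plus 3 SD, cut at about 8.5% in these data, passing the limit was not always enough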;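 further: compound pretreatment 18-22 h then 72 h combined with doxorubicin; 0% = doxorubicin alone and 100% = vehicle without doxorubicin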); details: H69AR viability with doxorubicin, CellTiter-Glo luminescence; at 10 µM; active compounds read high
[4] = growth suppression of PTEN-deleted HCT116, pilot screen, cell-based, HCT116 clonal line, CellTiter-Glo (AID 824;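 active means viability at or below 27.92% in each of two runs, the all-compound median minus 4 SD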;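 further: 0% = 20 µM Hyamine control and 100% = vehicle cell control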); details: 60 h, at 10 µM, active compounds read low
[5] = inhibitors of the yeast RAM network, pilot screen, dse1pr::URA3 reporter, 5-FOA selection (AID 869);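 further: 0% = DMSO wells with no growth and 100% = 10 µM 1-NA-PP1 with full growth; RAM network block rescues cells from 5-FOA so hits raise OD615 growth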; details: S. cerevisiae dse1pr::URA3 5-FOA growth, OD615, 2 d; at 10 µM; active compounds read high; strain carries analog-sensitive mutant Cbk1 kinase
[6] = RAM signaling pathway blockade in yeast – S. cerevisiae, Pdr1DBD-CYC8 efflux-inhibited sensitized strain, primary screen (AID 1298;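 active means RAM network inhibition above 8.4% in each of two replicates, 3 SD over the compound average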;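 further: 0% = DMSO untreated cells without growth and 100% = 10 µM 1-NA-PP1 full growth; higher means more yeast growth rescued from 5-FOA killing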); details: S. cerevisiae cbk1-as DSE1-URA3 strain, 5-FOA growth OD615, 2 d; at 50 µM; active compounds read high

Cc1ccc(C(=O)COC(=O)c2ccc(Br)o2)cc1C
inactive: growth inhibition [1] -5.44% | growth inhibition [2] -2.75% | viability increase [3] 1.02% | viability [4] 100% | inhibition [5] 2.77% | RAM network inhibition [6] 1.29%

O=C(CN1CCCCC1)Nc1ccc(F)c(Cl)c1
inactive: growth inhibition [1] 5.67% | growth inhibition [2] 4.63% | viability increase [3] -2.13% | viability [4] 98.4% | inhibition [5] 1.7% | RAM network inhibition [6] -0.11%

O=C(Cc1ccc(Cl)cc1)Nc1ccccc1CO
inactive: growth inhibition [1] 0.105% | growth inhibition [2] -1.33% | viability increase [3] 0.18% | viability [4] 101% | inhibition [5] 0.45% | RAM network inhibition [6] 5.48%
